6 compounds from ChEMBL document CHEMBL1671820, “Incorporation of basic side chains into cryptolepine scaffold: structure-antimalarial activity relationships and mechanistic studies” (J Med Chem, 2011) can be followed below.

A short description of series [1]: Inhibition of Plasmodium falciparum falcipain 3.
Series [2] deals with Plasmodium falciparum. The series is described as follows: Antiplasmodial activity against chloroquine and pyrimethamine-resistant ring stage Plasmodium falciparum V1/S infected in human red blood cells after 48 hrs. Type of series: functional, organism-based.
The test system of series [3] is Nucleic Acid. Kind of series: Binding affinity to s(GATCCTAGGATC)2-DNA by fluorescence spectroscopy. Type of series: nucleic-acid assay. In a few lines:
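Buffer 0.01 M phosphate pH 7.4, 0.1 M NaCl, 25.0 C, 1 cm quartz cuvettes. Fluorescence: excitation 339 nm, emission 450–500 nm. Dilution-corrected intensity change fitted to single-site binding for Kd; Kass taken as 1/Kd.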

Series [4] in a line: Inhibition of Plasmodium falciparum falcipain 2.
The subject of series [5] is Plasmodium falciparum. The series is described as follows: Resistance index, ratio of IC50 for chloroquine-resistant ring stage Plasmodium falciparum W2 to IC50 for chloroquine-sensitive ring stage Plasmodium falciparum 3D7. It counts as functional. The gist of the method:
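W2 IC50 divided by 3D7 IC50. Both were measured by 48 h YOYO-1 flow-cytometric growth assay on sorbitol-synchronised 1% ring-stage cultures in human erythrocytes at 37 C under 3% O2.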

The subject of series [6] is Plasmodium falciparum. Kind of series: Antiplasmodial activity against chloroquine-sensitive, mefloquine-resistant ring stage Plasmodium falciparum D6 infected in human red blood cells after 48 hrs. It counts as functional, organism-based. To be noted: D6, 48 h.
In series [7] the test system is Plasmodium falciparum. The series is described as follows: Antiplasmodial activity against chloroquine-resistant ring stage Plasmodium falciparum W2 infected in human red blood cells after 48 hrs. It counts as functional, organism-based. Particulars: W2, 48 h.
The test system of series [8] is Plasmodium falciparum. The series is described as follows: Antiplasmodial activity against chloroquine-sensitive ring stage Plasmodium falciparum 3D7 infected in human red blood cells after 48 hrs. It counts as functional, organism-based. Particulars: 3D7, 48 h.
For series [9], the system named is Vero. The series is described as follows: Cytotoxicity against african green monkey Vero cells after 48 hrs by MTT assay. To be noted: Chlorocebus sabaeus. It counts as cell-based. In a few lines:
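Vero monkey kidney cells in DMEM with 10% FBS at 37 C, 7% CO2; seeded 15000 cells/well and adhered overnight. Log dilutions from 30 mg/mL DMSO stock, 48 h exposure. MTT at 0.5 mg/mL final for 2 h; formazan dissolved in 95% ethanol, read at 570 nm. Viability relative to DMSO-medium wells; IC50 from concentration–viability curve; doxorubicin as standard.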

Series [10] in a line: Selectivity index, ratio of IC50 for african green monkey Vero cells to IC50 for chloroquine-resistant ring stage Plasmodium falciparum W2. Type of series: toxicity, cell-based. Particulars: read-out: Ratio IC50. In a few lines:
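Vero IC50 divided by W2 IC50. Vero: 15000 cells/well adhered overnight, then log dilutions from 30 mg/mL DMSO stock for 48 h. MTT 0.5 mg/mL final for 2 h at 37 C, formazan dissolved in 95% ethanol, A570 read against DMSO vehicle as 100% viability. W2: 48 h YOYO-1 flow-cytometric growth assay in human erythrocytes.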

The test system of series [11] is Heme. The series is described as follows: Binding affinity to heme by UV-visible titration. The gist of the method: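 Hematin monomer (FPIX-OH, 10 μM) in pH 5.5 HEPES-buffered 40% DMSO v/v at 25 C, titrated with ligand from 100 μM solution until above hematin concentration. Stirred 1 min per addition; spectra 230–500 nm, Soret change at 402 nm. Absorbance dilution-corrected, nonlinear fit for Kd; Kass calculated from Kd.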

Series [12] has as its system Plasmodium berghei. The series is described as follows: Antiplasmodial activity against GFP-expressing liver stage Plasmodium berghei sporozoites infected in human Huh-7 cells at 5 uM by fluorescence activated cell sorting based method. It counts as functional, organism-based. The gist of the method:
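Huh7 human hepatoma cells infected with GFP-expressing P. berghei sporozoites, compound at 5 μM. Read-out by FACS: invasion as % GFP-positive cells 2 h after sporozoite addition; development as GFP fluorescence intensity of positive cells at 48 h. Cells trypsinized for 5 min at 37 C, then resuspended in 2% FCS/PBS before analysis.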

Series [13] has as its system Nucleic Acid. The series is described as follows: Binding affinity to DNA assessed as quenching fluorescence intensity by UV-visible spectrophotometry. Type of series: nucleic-acid assay.
A short description of series [14]: Drug uptake in Plasmodium falciparum infected in human erythrocyte nucleus at 5 uM after 3 hrs by fluorescence microscopy. Type of series: ADME, cell-based. The gist of the method:
(§1)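 Human erythrocyte P. falciparum culture at 1.9% parasitemia, given 5 μM compound or DMSO solvent control for 3 h at room temperature in the dark. Washed gently with PBS, placed on poly-Lys-coated coverslips and imaged directly by phase contrast and fluorescence microscopy, 100× oil objective.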

Series [15] in a line: Drug uptake in Plasmodium falciparum infected in human erythrocyte food vacuoles at 5 uM after 3 hrs by fluorescence microscopy. Type of series: ADME, cell-based. The gist of the method: as §1
A short description of series [16]: Inhibition of hematin assessed as quenching fluorescence intensity at 1:1 drug-hematin ratio by UV-visible titration. It counts as functional. Particulars: dose or concentration not given here.
Series [17] has as its system Nucleic Acid. The series is described as follows: Binding affinity to s(GATCCTAGGATC)2-DNA by UV-visible spectrophotometry. It counts as nucleic-acid assay.

Calls of active or inactive are those of the source. The calls are words filed in the database; no cut-off is given here.

Broadly, the IC50 is the midpoint of a concentration-inhibition curve. On to `C[n+]1c2ccccc2c(NCCN)c2[nH]c3ccccc3c21.[Cl-]`, for which the IC50 in [1] is more than 25 µM; in series [2], 156 nM; in [4], 6.3 µM; in series [6], 107 nM; in [7], 89 nM; in [8], 115 nM. In addition, it took 60 µM to reach half-maximal inhibition in [9] (IC50). Further, the values for the Ka in [3] and in series [11] were 0.85 ×10⁶ /M and 0.127 ×10⁶ /M, respectively. For the same compound, the “Ratio IC50” value in [5] stood at 0.6. The selectivity ratio in [10] worked out at 678.
With `C[n+]1c2ccccc2c(NCCCCN)c2[nH]c3ccccc3c21.[Cl-]`, the IC50 in [2] was 422 nM; in series [6], 245 nM; in series [7], 65 nM; in [8], 190 nM; in series [9], more than 85 µM. For the same compound, the figures for the Ka in series [3] and in series [11] were 1.4 ×10⁶ /M and 0.147 ×10⁶ /M, respectively. For the same compound, the “Ratio IC50” value in series [5] is on record as 0.2. The selectivity ratio in [10] came to 1310.
On to `CCN(CC)CCCNc1c2ccc(Cl)cc2[n+](C)c2c1[nH]c1ccccc12.[Cl-]`, for which the IC50 in series [2] is 40 nM; in series [4], 11 µM; in [6], 70 nM; in [7], 21 nM; in series [8] it was 34 nM; in [9], 13 µM. The Ka in series [3] is 17 ×10⁶ /M; in [11], 0.11 ×10⁶ /M. Also, the “Ratio IC50” value in series [5] is given as 0.5. Further, the selectivity ratio in series [10] is 60.
For orientation: inhibition means the share of the control response that was lost under treatment. As to `C[n+]1c2ccccc2c(NC2CCNCC2)c2[nH]c3ccccc3c21.[Cl-]`, the result in [12] was inactive. For the same compound, in series [13], the Activity came out at 20%. The Drug uptake entry in [14] and in [15] was “Active” each time. The IC50 came to 7.9 µM in series [1]; 60 nM in [2]; 6.39 µM in series [4]; 59 nM in series [6]; 23 nM in series [8]; 62 µM in [9]. Also, the inhibition in series [16] is 60%. For the same compound, the Ka in series [3] is 0.74 ×10⁶ /M; in [11], 0.154 ×10⁶ /M. For the same compound, the “Ratio IC50” value in series [5] is on record as 0.7. The selectivity ratio in series [10] stood at 1410.
Regarding `C[n+]1c2ccccc2c(NCCCN)c2[nH]c3ccccc3c21.[Cl-]`, the IC50 in series [1] is 14 µM; in [2], 133 nM; in [4] it was 11 µM; in series [6], 71 nM; in series [7], 26 nM; in series [8] it was 54 nM. In [9], this compound gave an IC50 of 10 µM. Besides, the Ka in series [3] is 0.25 ×10⁶ /M; in [11], 0.18 ×10⁶ /M. For the same compound, the “Ratio IC50” value in [5] stood at 0.2. Besides, in series [10], the selectivity ratio was found to be 371.
With `C[n+]1c2ccccc2cc2[n-]c3ccccc3c21.Cl` [CRYPTOLEPINE HYDROCHLORIDE], the result in [12] was inactive. Further, the Drug uptake result in [14] and in series [15] was “Active” throughout. Further, the IC50 in [1] was more than 50 µM; in [2] it was 259 nM; in series [4] it was 38 µM; in series [6], 222 nM; in series [8], 424 nM; in series [9] it was 1.05 µM. Further, the Ka in series [17] turned out to be 0.25 ×10⁶ /M; in series [11] it was 0.045 ×10⁶ /M. Further, in series [5], the “Ratio IC50” value came to 2.9. In addition, the selectivity ratio in [10] is 1.4.
